Data set [1] deals with Mus musculus. The experiment in a line: Toxicity in mouse at 3 mg/kg, ip. Format: organism-based. Set-up: dose 3 mg/kg, route intraperitoneal. The note with it: in vivo.
Data set [2] has as its system Mus musculus. The experiment in a line: Antinociceptive activity in mouse assessed as inhibition of acetic acid-induced writhing response at 3 mg/kg, ip after 10 mins measured for 10 mins. Format: functional. To be noted: route intraperitoneal. Put shortly:
(§1)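 Mice (20–24 g) dosed intraperitoneally, then given 0.5% aqueous acetic acid i.p. at 10 ml/kg. Stretches (back arching, pelvic rotation, hind-limb extension) were counted in an observation beaker for 10 min, starting 10 min after the acid. % inhibition is versus the control group. n = 50 mice for control and reference groups, 10 per other treatment. ANOVA with Fisher PLSD.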
For orientation: In writhing tests, fewer writhes than in controls are read as antinociception.

Data set [3] deals with Mus musculus. The experiment in a line: Antinociceptive activity in mouse assessed as inhibition of acetic acid-induced writhing response at 100 umol/kg, ip after 10 mins measured for 10 mins. Format: functional. Put shortly:
as §1

Data set [4] concerns Mus musculus. The experiment in a line: Toxicity in mouse assessed as effect on locomotion at 33 to 100 umol/kg, ip measured after 25 to 35 mins. It is filed as organism-based. The note with it: in vivo. Put shortly: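 Mice were injected ip with drug or saline and returned at once to photocell-beam cages for 1 h. Horizontal locomotion was scored as cage crossings and analysed over 25–35 min post-treatment, the same window as the writhing counts. Methylphenidate 10 mg/kg and haloperidol 0.5 mg/kg served as stimulant and depressant references. Statistics by Fisher PLSD.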

In data set [5] the test system is Mus musculus. The experiment in a line: Antinociceptive activity in mouse assessed as inhibition of acetic acid-induced writhing response at 10 umol/kg, po after 10 mins measured for 10 mins. Format: functional. Put shortly: (§2)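 Oral dosing, with 8 mice per treatment group. Writhing was induced by 0.5% aqueous acetic acid i.p. (10 ml/kg). Stretches were tallied over 10 min, beginning 10 min after the acid. % inhibition of constrictions is relative to the control group. Statistics by ANOVA and Fisher PLSD.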

Data set [6] relates to Mus musculus. The experiment in a line: Antinociceptive activity in mouse assessed as inhibition of acetic acid-induced writhing response at 33.3 umol/kg, po after 10 mins measured for 10 mins. It is filed as functional. Put shortly: as §2
Data set [7] has as its system Mus musculus. The experiment in a line: Antinociceptive activity in mouse assessed as increase of forepaw licking latency at 100 umol/kg, ip measured after 15 to 60 mins by hot plate test. Format: functional, organism-based. Put shortly:
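Hot-plate test at 55 °C with groups of 10 mice. Latency to forepaw licking was timed by stopwatch. Baseline was read twice before injection, and only mice reacting within 4–12 s were used. Readings were taken at 15, 30, 45 and 60 min after ip dosing, with a 30 s cutoff. Vehicle was physiological serum; morphine 5 mg/kg served as reference. Data are mean ± SEM, one-way ANOVA with Fisher PLSD.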

Data set [8] deals with Mus musculus. Put plainly: Antinociceptive activity in mouse assessed as inhibition of acetic acid-induced writhing response at 100 umol/kg, po after 10 mins measured for 10 mins. It is filed as functional. Put shortly:
as §2

For data set [9], the system named is Mus musculus. Put plainly: Antinociceptive activity in mouse assessed as inhibition of acetic acid-induced writhing response at 15 mg/kg, ip after 10 mins measured for 10 mins. The note with it: route intraperitoneal. It is filed as functional. Put shortly: as §1

Active and inactive are the calls of the source. Where only a bound is given, the exact number is not on record here.

For `COc1ccc(N2CCN(C(=O)CCc3cc4c(cc3N)OCO4)CC2)cc1`, the Activity result in the data set with Mus musculus [1] is “Non-toxic”. The inhibition in vivo at 3 mg/kg in the data set with Mus musculus [2] amounted to 21.5%.
The corresponding values for `O=C(CCc1cc2c(cc1[N+](=O)[O-])OCO2)N1CCN(c2ccc(F)cc2)CC1` are “Non-toxic” and 14.3%.
In the case of `COc1ccccc1N1CCN(C(=O)CCc2cc3c(cc2[N+](=O)[O-])OCO3)CC1`, in the data set on Mus musculus [1], the Activity entry is “Non-toxic”. Besides, the inhibition in vivo at 3 mg/kg in the data set with Mus musculus [2] was 4.8%.
Consider `COc1cc(CCC(=O)N2CCCCC2)c([N+](=O)[O-])cc1OC`, for which the Activity result in the data set with Mus musculus [1] is recorded as “Non-toxic”. In addition, in the data set with Mus musculus [2], the inhibition in vivo at 3 mg/kg turned out to be 33%. Moreover, the inhibition in vivo at 100 µmol/kg with Mus musculus [3] came out at 39.1%.
Turning to `O=C(CCc1cc2c(cc1[N+](=O)[O-])OCO2)N1CCOCC1`, the Activity entry with Mus musculus [1] is recorded as “Non-toxic”. The inhibition in vivo at 3 mg/kg in the data set on Mus musculus [2] was found to be 31.4%.
On to `COc1ccc(CCC(=O)N2CCCCC2)cc1OC`, for which, in the data set with Mus musculus [1], the Activity entry is given as “Non-toxic”. In the data set on Mus musculus [2], the inhibition in vivo at 3 mg/kg is < 0%.
As for `O=C(CCc1cc2c(cc1[N+](=O)[O-])OCO2)N1CCN(CCO)CC1`, in the data set with Mus musculus [1], the Activity entry is given as “Non-toxic”. Further, in the data set with Mus musculus [2], the inhibition in vivo at 3 mg/kg worked out at 32.9%.
With `O=C(CCc1ccc2c(c1)OCO2)N1CCCCC1`, in the data set on Mus musculus [1], the Activity entry is recorded as “Non-toxic”. Also, in the data set on Mus musculus [2], the inhibition in vivo at 3 mg/kg was determined as 53%.
On to `COc1cc(CCC(=O)N2CCOCC2)c([N+](=O)[O-])cc1OC`, for which the Activity result in the data set on Mus musculus [1] was “Non-toxic”. Further, in the data set on Mus musculus [2], the inhibition in vivo at 3 mg/kg turned out to be 15.3%.
The corresponding values for `NC(=O)CCc1cc2c(cc1[N+](=O)[O-])OCO2` are “Non-toxic” and 14.8%.
Regarding `O=C(CCc1cc2c(cc1[N+](=O)[O-])OCO2)N1CCN(c2ccc(Cl)c(Cl)c2)CC1`, the Activity result in the data set with Mus musculus [1] is on record as “Non-toxic”. In the data set on Mus musculus [2], the inhibition in vivo at 3 mg/kg came out at 22%.
In the case of `CCOC(=O)CCc1cc2c(cc1[N+](=O)[O-])OCO2`, the Activity entry with Mus musculus [1] is listed as “Non-toxic”. In addition, in the data set with Mus musculus [2], the inhibition in vivo at 3 mg/kg was 40.5%.
`O=C(CCc1cc2c(cc1[N+](=O)[O-])OCO2)N1CCCCC1`: the Activity result with Mus musculus [1] was “Non-toxic”. For the same molecule, in the data set on Mus musculus [2], the inhibition in vivo at 3 mg/kg is 25.2%. The inhibition in vivo at 100 µmol/kg with Mus musculus [3] is 44.8%.
As for `COc1ccc(N2CCN(C(=O)CCc3ccc4c(c3)OCO4)CC2)cc1`, the Activity entry with Mus musculus [1] is on record as “Non-toxic”. Also, the inhibition in vivo at 3 mg/kg with Mus musculus [2] turned out to be 2.4%.
For `CC1CCCCN1C(=O)CCc1ccc2c(c1)OCO2` (configuration not stated), in that order: “Non-toxic” and 20.1%.
With `O=C(CCc1cc2c(cc1[N+](=O)[O-])OCO2)N1CCN(c2ccccc2)CC1`, the Activity result in the data set with Mus musculus [1] was “Non-toxic”. For the same molecule, the inhibition in vivo at 3 mg/kg with Mus musculus [2] stood at 21.5%.
In the case of `CCCCCCNC(=O)CCc1cc2c(cc1[N+](=O)[O-])OCO2`, the Activity entry with Mus musculus [1] is “Non-toxic”. For the same molecule, the inhibition in vivo at 3 mg/kg in the data set with Mus musculus [2] came to 38.6%. For the same molecule, the inhibition in vivo at 100 µmol/kg in the data set on Mus musculus [3] is 26%.
Regarding `COc1ccc(N2CCN(C(=O)CCc3cc4c(cc3[N+](=O)[O-])OCO4)CC2)cc1`, the Activity result with Mus musculus [4] and with Mus musculus [1] was “Non-toxic” in each case. Also, in the data set with Mus musculus [5], the inhibition in vivo at 10 µmol/kg came out at 28.6%. The inhibition in vivo at 33.3 µmol/kg with Mus musculus [6] turned out to be 35.7%. Besides, the result in the data set on Mus musculus [7] was inactive. In addition, the inhibition in vivo at 3 mg/kg in the data set with Mus musculus [2] came to 37.2%. Further, the figures for the inhibition in vivo at 100 µmol/kg with Mus musculus [8] and in the data set on Mus musculus [3] were 40% and 50%, respectively.
Turning to `O=C(CCc1cc2c(cc1[N+](=O)[O-])OCO2)Nc1ccccn1`, the Activity result with Mus musculus [1] is “Non-toxic”. Also, the inhibition in vivo at 3 mg/kg in the data set on Mus musculus [2] was found to be 10%.
As to `O=C(CCc1cc2c(cc1[N+](=O)[O-])OCO2)Nc1ccccc1`, in the data set with Mus musculus [1], the Activity result is listed as “Non-toxic”. Besides, in the data set with Mus musculus [2], the inhibition in vivo at 3 mg/kg turned out to be 12.9%.
With `CC(=O)Oc1ccccc1C(=O)O` [ASPIRIN], the inhibition in vivo at 15 mg/kg in the data set with Mus musculus [9] turned out to be 62.3%. For the same molecule, the inhibition in vivo at 100 µmol/kg was found to be 31.2% in the data set on Mus musculus [8] and 59% in the data set on Mus musculus [3].

What is called inhibition in vivo is the change of the read-out against control, counted positive when it falls.

The record behind these values is ChEMBL document CHEMBL2434889, “New orally effective 3-(2-nitro)phenylpropanamide analgesic derivatives: synthesis and antinociceptive evaluation” (Eur J Med Chem, 2013).
